Measured values as given in ChEMBL document CHEMBL4680175, “Sulfonamide-based ring-fused analogues for CAN508 as novel carbonic anhydrase inhibitors endowed with antitumor activity: Design, synthesis, and in vitro biological evaluation” (Eur J Med Chem, 2020).
Blank lines part the entries; values can stand above or below the compound they belong to. Active and inactive are the calls of the source. The calls are words filed in the database; no cut-off is given here.

How the values were obtained:
[1] = biological target: Carbonic anhydrase 2 (Homo sapiens, UniProt P00918); test: Inhibition of recombinant human carbonic anhydrase 2 preincubated with enzyme for 15 mins by phenol red dye based stopped flow CO2 hydrase assay
[2] = biological target: Carbonic anhydrase 9 (Homo sapiens, UniProt Q16790); test: Inhibition of recombinant human carbonic anhydrase 9 preincubated with enzyme for 15 mins by phenol red dye based stopped flow CO2 hydrase assay
[3] = biological target: Carbonic anhydrase 12 (Homo sapiens, UniProt O43570); test: Inhibition of recombinant human carbonic anhydrase 12 preincubated with enzyme for 15 mins by phenol red dye based stopped flow CO2 hydrase assay
Carbonic anhydrase 12, sequence (O43570 whole entry, the tested form may be a part): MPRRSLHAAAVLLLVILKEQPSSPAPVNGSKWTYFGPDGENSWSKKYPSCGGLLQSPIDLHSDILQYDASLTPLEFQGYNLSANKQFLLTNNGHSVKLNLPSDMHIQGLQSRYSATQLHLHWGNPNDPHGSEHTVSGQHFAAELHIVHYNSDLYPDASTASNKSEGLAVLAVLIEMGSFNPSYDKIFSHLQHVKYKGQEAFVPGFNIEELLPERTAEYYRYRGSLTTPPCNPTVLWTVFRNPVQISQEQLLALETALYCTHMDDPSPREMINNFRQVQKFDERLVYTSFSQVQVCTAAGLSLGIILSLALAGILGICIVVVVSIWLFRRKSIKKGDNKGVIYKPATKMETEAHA

[4] = biological target: CDK9/cyclin T1 (Homo sapiens, UniProt P50750); test: Inhibition of human full-length N-terminal GST/His6-tagged CDK9 (1 to 372 residues)/His6-tagged Cyclin-T1 (1 to 726 residues) expressed in sf9 cells using (YSPTSPS)2KK peptide as substrate in presence of [gamma33P]ATP
CDK9/cyclin T1, sequence (O60563 whole entry, the tested form may be a part): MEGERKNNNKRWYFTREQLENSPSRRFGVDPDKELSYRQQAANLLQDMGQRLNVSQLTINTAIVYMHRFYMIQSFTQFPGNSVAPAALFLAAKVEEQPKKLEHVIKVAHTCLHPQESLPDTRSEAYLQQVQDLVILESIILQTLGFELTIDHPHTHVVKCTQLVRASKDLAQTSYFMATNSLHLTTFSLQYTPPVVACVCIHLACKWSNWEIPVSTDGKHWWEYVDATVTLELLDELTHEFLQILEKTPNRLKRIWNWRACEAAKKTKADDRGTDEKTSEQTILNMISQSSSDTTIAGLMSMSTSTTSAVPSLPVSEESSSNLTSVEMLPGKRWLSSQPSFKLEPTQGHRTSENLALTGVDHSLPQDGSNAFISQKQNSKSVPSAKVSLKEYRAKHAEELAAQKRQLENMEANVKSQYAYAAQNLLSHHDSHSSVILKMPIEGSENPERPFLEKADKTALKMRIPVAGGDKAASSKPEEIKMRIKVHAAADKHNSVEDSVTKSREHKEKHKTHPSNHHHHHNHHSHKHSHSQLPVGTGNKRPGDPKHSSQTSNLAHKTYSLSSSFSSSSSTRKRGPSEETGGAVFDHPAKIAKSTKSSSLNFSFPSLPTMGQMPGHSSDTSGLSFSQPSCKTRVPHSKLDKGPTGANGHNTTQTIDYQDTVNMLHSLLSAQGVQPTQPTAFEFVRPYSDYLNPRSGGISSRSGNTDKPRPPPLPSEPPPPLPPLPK
CDK9/cyclin T1, sequence (P50750 whole entry, the tested form may be a part): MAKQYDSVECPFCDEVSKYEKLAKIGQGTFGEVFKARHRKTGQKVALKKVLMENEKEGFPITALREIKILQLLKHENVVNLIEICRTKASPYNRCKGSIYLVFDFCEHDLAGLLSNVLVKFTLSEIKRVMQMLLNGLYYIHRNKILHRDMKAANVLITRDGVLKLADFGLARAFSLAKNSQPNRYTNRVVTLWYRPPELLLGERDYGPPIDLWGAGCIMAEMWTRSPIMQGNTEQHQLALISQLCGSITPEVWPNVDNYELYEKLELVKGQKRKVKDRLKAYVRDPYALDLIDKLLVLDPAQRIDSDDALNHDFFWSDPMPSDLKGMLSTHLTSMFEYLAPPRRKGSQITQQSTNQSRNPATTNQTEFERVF

[5] = biological target: Cyclin-dependent kinase 2/cyclin E1 (Homo sapiens, UniProt P24941); test: Inhibition of CDK2/cyclin E (unknown origin) expressed in baculovirus infected Sf21 insect cells using histone H1 as substrate in presence of [gamma33P]ATP
[6] = biological target: Carbonic anhydrase 1 (Homo sapiens, UniProt P00915); test: Inhibition of recombinant human carbonic anhydrase 1 preincubated with enzyme for 15 mins by phenol red dye based stopped flow CO2 hydrase assay
Carbonic anhydrase 1, sequence (P00915 whole entry): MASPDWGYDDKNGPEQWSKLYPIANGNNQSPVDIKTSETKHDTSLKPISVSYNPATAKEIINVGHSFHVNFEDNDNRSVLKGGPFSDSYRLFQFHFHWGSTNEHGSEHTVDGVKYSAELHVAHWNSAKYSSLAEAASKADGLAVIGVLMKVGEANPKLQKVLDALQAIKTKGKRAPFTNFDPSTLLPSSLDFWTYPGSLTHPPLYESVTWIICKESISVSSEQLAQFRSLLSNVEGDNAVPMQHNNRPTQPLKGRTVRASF

[7] = system: SK-MEL-5; test: Antitumor activity against human SK-MEL-5 cells assessed as cell growth inhibition at 10 uM incubated for 48 hrs by sulforhodamine B assay; format: functional; conditions: read-out: GI
Procedure, shortened: (§1)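 NCI Drug Evaluation Branch protocol: primary single-dose screen at 10 μM across a 57-line human cancer panel. Drug exposure is 48 h. Cell growth and viability are read by sulforhodamine B assay. Data are given as a mean graph of percent growth of treated cells and reported as percentage growth inhibition (GI%).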

[8] = system: HOP-92; test: Antitumor activity against human HOP92 cells assessed as cell growth inhibition at 10 uM incubated for 48 hrs by sulforhodamine B assay; format: functional; conditions: read-out: GI; procedure, shortened: as §1
[9] = system: U-251; test: Antitumor activity against human U251 cells assessed as cell growth inhibition at 10 uM incubated for 48 hrs by sulforhodamine B assay; format: functional; conditions: read-out: GI
Procedure, shortened: (§2)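 NCI one-dose screen: 57-cell-line panel exposed at 10 μM for 48 h, Drug Evaluation Branch protocol. Growth and viability read by sulforhodamine B; data given as percent growth inhibition from the mean-graph of percent growth of treated cells.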

[10] = system: RXF 393; test: Antitumor activity against human RXF 393 cells assessed as cell growth inhibition at 10 uM incubated for 48 hrs by sulforhodamine B assay; format: functional; conditions: read-out: GI; procedure, shortened: as §1
[11] = system: DU-145; test: Antitumor activity against human DU-145 cells assessed as cell growth inhibition at 10 uM incubated for 48 hrs by sulforhodamine B assay; format: functional; conditions: read-out: GI; procedure, shortened: as §1
[12] = system: SK-OV-3; test: Antitumor activity against human SK-OV-3 cells assessed as cell growth inhibition at 10 uM incubated for 48 hrs by sulforhodamine B assay; format: functional; conditions: read-out: GI; procedure, shortened: as §1
[13] = system: UACC-62; test: Antitumor activity against human UACC-62 cells assessed as cell growth inhibition at 10 uM incubated for 48 hrs by sulforhodamine B assay; format: functional; conditions: read-out: GI; procedure, shortened: as §2
[14] = system: SF-268; test: Antitumor activity against human SF268 cells assessed as cell growth inhibition at 10 uM incubated for 48 hrs by sulforhodamine B assay; format: functional; conditions: read-out: GI; procedure, shortened: as §1
[15] = system: ACHN; test: Antitumor activity against human ACHN cells assessed as cell growth inhibition at 10 uM incubated for 48 hrs by sulforhodamine B assay; format: functional; conditions: read-out: GI; procedure, shortened: as §1
[16] = system: M14; test: Antitumor activity against human M14 cells assessed as cell growth inhibition at 10 uM incubated for 48 hrs by sulforhodamine B assay; format: functional; conditions: read-out: GI; procedure, shortened: as §1
[17] = system: BT-549; test: Antitumor activity against human BT-549 cells assessed as cell growth inhibition at 10 uM incubated for 48 hrs by sulforhodamine B assay; format: functional; conditions: read-out: GI; procedure, shortened: as §1
[18] = system: A498; test: Antitumor activity against human A498 cells assessed as cell growth inhibition at 10 uM incubated for 48 hrs by sulforhodamine B assay; format: functional; conditions: read-out: GI; procedure, shortened: as §1
[19] = system: 786-0; test: Antitumor activity against human 786-0 cells assessed as cell growth inhibition at 10 uM incubated for 48 hrs by sulforhodamine B assay; format: functional; conditions: read-out: GI; procedure, shortened: as §1
[20] = system: RPMI-8226; test: Antitumor activity against human RPMI8226 cells assessed as cell growth inhibition at 10 uM incubated for 48 hrs by sulforhodamine B assay; format: functional; conditions: read-out: GI; procedure, shortened: as §1
[21] = system: NCI-H522; test: Antitumor activity against human NCI-H522 cells assessed as cell growth inhibition at 10 uM incubated for 48 hrs by sulforhodamine B assay; format: functional; conditions: read-out: GI; procedure, shortened: as §1
[22] = system: SF-539; test: Antitumor activity against human SF539 cells assessed as cell growth inhibition at 10 uM incubated for 48 hrs by sulforhodamine B assay; format: functional; conditions: read-out: GI; procedure, shortened: as §1
[23] = system: SNB-75; test: Antitumor activity against human SNB-75 cells assessed as cell growth inhibition at 10 uM incubated for 48 hrs by sulforhodamine B assay; format: functional; conditions: read-out: GI; procedure, shortened: as §2
[24] = system: SR; test: Antitumor activity against human SR cells assessed as cell growth inhibition at 10 uM incubated for 48 hrs by sulforhodamine B assay; format: functional; conditions: read-out: GI; procedure, shortened: as §2
[25] = system: KM12; test: Antitumor activity against human KM12 cells assessed as cell growth inhibition at 10 uM incubated for 48 hrs by sulforhodamine B assay; format: functional; conditions: read-out: GI; procedure, shortened: as §1
[26] = system: OVCAR-3; test: Antitumor activity against human OVCAR-3 cells assessed as cell growth inhibition at 10 uM incubated for 48 hrs by sulforhodamine B assay; format: functional; conditions: read-out: GI; procedure, shortened: as §1
[27] = system: HCT-116; test: Antitumor activity against human HCT116 cells assessed as cell growth inhibition at 10 uM incubated for 48 hrs by sulforhodamine B assay; format: functional; conditions: read-out: GI; procedure, shortened: as §1
[28] = system: IGROV-1; test: Antitumor activity against human IGROV1 cells assessed as cell growth inhibition at 10 uM incubated for 48 hrs by sulforhodamine B assay; format: functional; conditions: read-out: GI; procedure, shortened: as §1
[29] = system: SW-620; test: Antitumor activity against human SW620 cells assessed as cell growth inhibition at 10 uM incubated for 48 hrs by sulforhodamine B assay; format: functional; conditions: read-out: GI; procedure, shortened: as §2
[30] = system: SN12C; test: Antitumor activity against human SN12C cells assessed as cell growth inhibition at 10 uM incubated for 48 hrs by sulforhodamine B assay; format: functional; conditions: read-out: GI; procedure, shortened: as §1
[31] = system: CCRF-CEM; test: Antitumor activity against human CCRF-CEM cells assessed as cell growth inhibition at 10 uM incubated for 48 hrs by sulforhodamine B assay; format: functional; conditions: read-out: GI; procedure, shortened: as §1
[32] = system: OVCAR-8; test: Antitumor activity against human OVCAR-8 cells assessed as cell growth inhibition at 10 uM incubated for 48 hrs by sulforhodamine B assay; format: functional; conditions: read-out: GI; procedure, shortened: as §1
[33] = system: CAKI-1; test: Antitumor activity against human CAKI-1 cells assessed as cell growth inhibition at 10 uM incubated for 48 hrs by sulforhodamine B assay; format: functional; conditions: read-out: GI; procedure, shortened: as §1
[34] = system: NCI-H322M; test: Antitumor activity against human NCI-H322M cells assessed as cell growth inhibition at 10 uM incubated for 48 hrs by sulforhodamine B assay; format: functional; conditions: read-out: GI; procedure, shortened: as §1
[35] = system: MDA-MB-231; test: Antitumor activity against human MDA-MB-231/ATCC cells assessed as cell growth inhibition at 10 uM incubated for 48 hrs by sulforhodamine B assay; format: functional; conditions: read-out: GI; procedure, shortened: as §1
[36] = system: HCT-15; test: Antitumor activity against human HCT15 cells assessed as cell growth inhibition at 10 uM incubated for 48 hrs by sulforhodamine B assay; format: functional; conditions: read-out: GI; procedure, shortened: as §1
[37] = system: NCI-H460; test: Antitumor activity against human NCI-H460 cells assessed as cell growth inhibition at 10 uM incubated for 48 hrs by sulforhodamine B assay; format: functional; conditions: read-out: GI; procedure, shortened: as §1
[38] = system: NCI/ADR-RES; test: Antitumor activity against human NCI/ADR-RES cells assessed as cell growth inhibition at 10 uM incubated for 48 hrs by sulforhodamine B assay; format: functional, cell-based; procedure, shortened: as §1
[39] = system: LOX IMVI; test: Antitumor activity against human LOX IMVI cells assessed as cell growth inhibition at 10 uM incubated for 48 hrs by sulforhodamine B assay; format: functional; conditions: read-out: GI; procedure, shortened: as §1
[40] = system: Hs-578T; test: Antitumor activity against human HS 578T cells assessed as cell growth inhibition at 10 uM incubated for 48 hrs by sulforhodamine B assay; format: functional; conditions: read-out: GI; procedure, shortened: as §1
[41] = system: Malme-3M; test: Antitumor activity against human MALME-3M cells assessed as cell growth inhibition at 10 uM incubated for 48 hrs by sulforhodamine B assay; format: functional; conditions: read-out: GI; procedure, shortened: as §1
[42] = system: MDA-MB-435; test: Antitumor activity against human MDA-MB-435 cells assessed as cell growth inhibition at 10 uM incubated for 48 hrs by sulforhodamine B assay; format: functional; conditions: read-out: GI; procedure, shortened: as §1
[43] = system: UO-31; test: Antitumor activity against human UO-31 cells assessed as cell growth inhibition at 10 uM incubated for 48 hrs by sulforhodamine B assay; format: functional; conditions: read-out: GI; procedure, shortened: as §2
[44] = system: SK-MEL-2; test: Antitumor activity against human SK-MEL-2 cells assessed as cell growth inhibition at 10 uM incubated for 48 hrs by sulforhodamine B assay; format: functional; conditions: read-out: GI; procedure, shortened: as §1
[45] = system: T47D; test: Antitumor activity against human T-47D cells assessed as cell growth inhibition at 10 uM incubated for 48 hrs by sulforhodamine B assay; format: functional; conditions: read-out: GI; procedure, shortened: as §2

Ki [1]: 38.1 nM
Ki [2]: 22 nM
Ki [3]: 10.1 nM
IC50 [4]: > 12500 nM
IC50 [5]: 41700 nM
Ki [6]: 271 nM
SMILES: Nc1n[nH]c(N)c1/N=N/c1ccc(S(N)(=O)=O)cc1

Ki [1]: 14.5 nM
Ki [2]: 6 nM
Ki [3]: 31.4 nM
IC50 [4]: > 12500 nM
IC50 [5]: > 12500 nM
Ki [6]: 681 nM
SMILES: Nc1nn2c(-c3ccc(F)cc3)ccnc2c1/N=N/c1ccc(S(N)(=O)=O)cc1

Ki [1]: 33.8 nM
Ki [2]: 28.4 nM
Ki [3]: 18.6 nM
IC50 [4]: > 12500 nM
IC50 [5]: > 12500 nM
Ki [6]: 769 nM
SMILES: Nc1nn2cc(-c3ccc(F)cc3)[nH]c2c1/N=N/c1ccc(S(N)(=O)=O)cc1
inhibition of growth at 10 µM [7]: 23%
inhibition of growth at 10 µM [8]: 25%
inhibition of growth at 10 µM [9]: 24%
inhibition of growth at 10 µM [10]: 40%
inhibition of growth at 10 µM [11]: 30%
inhibition of growth at 10 µM [12]: 26%
inhibition of growth at 10 µM [13]: 29%
inhibition of growth at 10 µM [14]: 23%
inhibition of growth at 10 µM [15]: 48%
inhibition of growth at 10 µM [16]: 35%
inhibition of growth at 10 µM [17]: 26%
inhibition of growth at 10 µM [18]: 60%
inhibition of growth at 10 µM [19]: 32%
inhibition of growth at 10 µM [20]: 27%
inhibition of growth at 10 µM [21]: 45%
inhibition of growth at 10 µM [22]: 27%
inhibition of growth at 10 µM [23]: 44%
inhibition of growth at 10 µM [24]: 33%
inhibition of growth at 10 µM [25]: 27%
inhibition of growth at 10 µM [26]: 21%
inhibition of growth at 10 µM [27]: 37%
inhibition of growth at 10 µM [28]: 38%
inhibition of growth at 10 µM [29]: 23%
inhibition of growth at 10 µM [30]: 31%
inhibition of growth at 10 µM [31]: 33%
inhibition of growth at 10 µM [32]: 21%
inhibition of growth at 10 µM [33]: 53%
inhibition of growth at 10 µM [34]: 58%
inhibition of growth at 10 µM [35]: 25%
inhibition of growth at 10 µM [36]: 40%
inhibition of growth at 10 µM [37]: 41%
Activity [38]: inactive
inhibition of growth at 10 µM [39]: 36%
inhibition of growth at 10 µM [40]: 33%
inhibition of growth at 10 µM [41]: 42%
inhibition of growth at 10 µM [42]: 22%
inhibition of growth at 10 µM [43]: 42%
inhibition of growth at 10 µM [44]: 30%
inhibition of growth at 10 µM [45]: 22%
